ChEMBL document CHEMBL1146566, “Antioxidant chalcone glycosides and flavanones from Maclura (Chlorophora) tinctoria” (J Nat Prod, 2003)
Active and inactive are the calls of the source. The calls are words filed in the database; no cut-off is given here.

Columns and labels:
[1] = Antioxidant activity assessed as trolox equivalents of ABTS radical scavenging activity by TEAC assay; format: functional
Method in brief: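 ABTS radical cation made from 7 mM ABTS and 2.45 mM potassium persulfate, 12 h dark at room temperature, diluted in PBS pH 7.4 to A734 0.70, equilibrated at 30 °C. Samples in methanol at 0.3–2 mM stock levels, 10 μL plus 1 mL ABTS. % inhibition of A734 versus methanol blank plotted against concentration, in triplicate. TEAC = Trolox concentration equivalent to 1 mM compound; quercetin as reference.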

[2] = Antioxidant activity assessed as autoxidation of linoleic acid by beta-carotene autoxidation assay; format: functional
Method in brief: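 Linoleic acid (20 mg), Tween 20 (200 mg) and β-carotene (2 mg in 10 mL CHCl3) mixed, CHCl3 removed, 50 mL oxygen-saturated water added. Samples oxidised at 50 °C for 3 h, A470 read at intervals. AA = [1 − (A0 − At)/(A00 − A0t)] × 100 versus no-compound control, reported at 60 and 120 min; BHT as control substance.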

Which Activity [1] does the source give for `O=c1c(O)c(-c2ccc(O)c(O)c2)oc2cc(O)cc(O)c12` here?
The Activity was 2.6 mM.

Which Activity [1] does the source give for `O=C1C[C@@H](c2ccc(O)cc2)Oc2cc(O)cc(O)c21` here?
The Activity was 0.77 mM.

Which Activity [1] does the source give for `O=C1C[C@@H](c2ccc(O[C@@H]3O[C@H](CO)[C@@H](O)[C@H](O)[C@H]3O)cc2)Oc2cc(O)cc(O)c21` here?
Its Activity is 0.782 mM.

With `CC(C)=CCc1c(O[C@@H]2O[C@H](CO)[C@@H](O)[C@H](O)[C@H]2O)ccc(C(=O)/C=C/c2ccc(O)cc2)c1O` as the compound, how does the Activity [1] read?
Its Activity is 2.26 mM.

What about the Activity [2] of the same compound?
The Activity was “Active”.

Which Activity [1] does the source give for `O=C(/C=C/c1ccc(O)cc1)O[C@H]1[C@H](Oc2ccc(C(=O)/C=C/c3ccc(O)cc3)c(O)c2O)O[C@H](CO)[C@@H](O)[C@@H]1O` here?
Its Activity is 1.93 mM.

What about the Activity [2] of the same compound?
Its Activity is “Active”.

What does the source list for `CC(=O)O[C@H]1[C@H](Oc2ccc(C(=O)/C=C/c3ccc(O)cc3)c(O)c2O)O[C@H](COC(=O)/C=C/c2ccccc2)[C@@H](O)[C@@H]1O`?
Activity [1]: 1.6 mM; Activity [2]: Active

Which results are given for `CC(=O)OC[C@H]1O[C@@H](Oc2ccc(C(=O)/C=C/c3ccc(O)cc3)c(O)c2O)[C@H](OC(=O)/C=C/c2ccc(O)cc2)[C@@H](O)[C@@H]1O`?
Activity [1]: 1.71 mM; Activity [2]: Active

Which Activity [1] does the source give for `O=C1C[C@@H](c2ccc(O)c(O)c2)Oc2cc(O[C@@H]3O[C@H](CO)[C@@H](O)[C@H](O)[C@H]3O)cc(O)c21` here?
Its Activity is 1.26 mM.
